Shown are actives, neighbours in structure and some others; about 2.7% of the full set was active somewhere.
CFTR F508del cor – correctors of CFTR F508del function in bronchial epithelial cells. CFBE cells, YFP halide quenching; stimulated with forskolin plus potentiator P3; % fluorescence drop versus neutral controls. activity (quench increase), % at 7.58 µM. 350,000 compounds, 0.36% hits. AID 720511;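 active means mean added fluorescence quench of at least 8% versus neutral control, with both replicates also reaching 8%; inconclusive means only one of the mean or replicate conditions met; inactive means mean below 8% and not both replicates reaching 8%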;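 further: cells transiently co-express mutant CFTR-F508del with the halide-sensitive YFP; corrector assay measuring rescue of mutant channel to the surface after 24 h compound exposure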
HIV Env fusion – blocks HIV Env-driven cell-cell fusion; 360,000 compounds, 1.1% hits; HeLa-JRFL Env/CEM21 cell fusion, luciferase; inhibition, % at 12.3 µM;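 active means mean replicate inhibition score of at least 50 and every replicate individually at or above 50; inconclusive means only one of the two criteria met; inactive means mean below 50 and not all replicates reaching 50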;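 further: 0% = plate neutral controls and 100% = maraviroc near 300 nM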
E-sel inducer – E-selectin induction on HUVECs. HUVEC E-selectin immunofluorescence imaging; normalized: neutral wells 0, TNF-alpha wells 100. activation, % at 7.58 µM. 260,000 compounds, 0.37% hits. P16581;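 active means mean E-selectin-positive cell signal at least 10% of the positive control, reached in at least 60% of replicates, without over 20% cell loss; inconclusive means no rule given, readout overlaps actives, possibly toxicity-flagged; inactive means the rest, including those meeting only one limit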
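Read-out: % PE-positive cells | Test system: HUVEC | Doses: One compound dose added by pin transfer | Buffer or medium: EGM-2 over gelatin coat | Signal: Immunofluorescence imaging | Benchmarks: TNF-alpha, DMSO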
FGF22 binding – shifts melting point of recombinant human FGF22 | Q9HCT0 | recombinant FGF22 thermal shift, SYPRO orange fluorescence; percent of sucrose octasulfate shift, DMSO zero | 340,000 compounds, 1.5% hits | activity (Tm shift, normalised), % at 9.99 µM;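 active means mean Tm shift, scaled 0 neutral to 100 positive control, at about 1.3% or above, every replicate too, limit read from the data; inconclusive means no clear call, values can overlap the other calls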
Target sequence (Q9HCT0 whole entry, looked up): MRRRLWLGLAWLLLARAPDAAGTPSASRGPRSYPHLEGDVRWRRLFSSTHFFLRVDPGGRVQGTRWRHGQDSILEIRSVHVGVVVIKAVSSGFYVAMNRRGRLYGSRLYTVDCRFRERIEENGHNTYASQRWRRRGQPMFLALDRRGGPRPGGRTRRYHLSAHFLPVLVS
S100A4 MyoIIA – blocks human S100A4 binding to myosin IIA peptide; P26447; S100A4/TAMRA-MyoIIA peptide fluorescence polarization; inhibition, % at 10.7 µM; 360,000 compounds, 0.14% hits; AID 652163;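 active means mean inhibition of at least 70% across replicates, with every replicate also reaching that level; inconclusive means mean inhibition reaches 70% but some replicates fall short; inactive means mean inhibition below 70%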
Target sequence (P26447 whole entry, looked up): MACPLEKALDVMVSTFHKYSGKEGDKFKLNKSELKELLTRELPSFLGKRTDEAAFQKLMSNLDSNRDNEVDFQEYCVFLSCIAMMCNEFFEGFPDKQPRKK
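Material: human S100A4 monomer with TAMRA-labelled myosin IIA peptide; buffer or medium: HEPES pH 7.2 with CaCl2, KCl, NaCl, DTT, Triton; compound dosing: one concentration per compound; schedule: 5 min incubation before reading; benchmarks: neutral control DMSO, positive control TFP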
Active calls of the source: *; ? = inconclusive; / = no result given; [ ] = remark or other dose.

SMILES	CFTR F508del cor	HIV Env fusion	E-sel inducer	FGF22 binding	S100A4 MyoIIA
C[C@@H]1CCCCO[C@@H](CN(C)Cc2ccc(C(F)(F)F)cc2)[C@@H](C)CN([C@H](C)CO)C(=O)c2cc(NC(=O)c3ccccc3)ccc2O1	-2.1	27.6[16.7 µM]	0.1	0.0	-2.9
O=C(NCc1ccco1)C(=O)c1c[nH]c2ccccc12	-2.2	-15.6	-0.1	42.5	7.8
CCCN1C[C@H](C)[C@@H](OC)CN(C)C(=O)c2ccc(NC(=O)C3CC3)cc2OC[C@H]1C	2.0	/	-0.2	0.2	2.3
O=C(c1cccnc1)N1CC(=O)N2[C@H](CO)[C@H](c3ccc(/C=C/c4ccccc4)cc3)[C@H]2C1	2.2	/	-0.3	/	11.1
C/C(CC(=O)Nc1ccc(C)c(Cl)c1)=N\NC(=O)Cc1cnc(N)s1	2.4	-3.2	/	42.9*	-6.6
C[C@H](CO)N1C[C@H](C)[C@H](CN(C)Cc2ccccc2)OCCCC[C@H](C)Oc2ccc(NC(=O)Nc3ccc4c(c3)OCO4)cc2C1=O	-3.6	57.8*[16.7 µM]	-0.1	-1.0	-12.3
COC(=O)c1cn(NC(=O)Cn2nc([N+](=O)[O-])c(Br)c2C)c(=O)c2ccccc12	-1.3	-4.3	/	43.3*	3.1
C[C@@H]1CCCCO[C@H](CN(C)S(=O)(=O)c2cccs2)[C@@H](C)CN([C@@H](C)CO)C(=O)c2cc(NC(=O)CCCN(C)C)ccc2O1	0.5	0.4[16.7 µM]	-0.1	-0.4	2.8
C[C@@H]1CCCCO[C@H](CN(C)Cc2ccc(C(F)(F)F)cc2)[C@@H](C)CN([C@@H](C)CO)C(=O)c2cc(NC(=O)c3ccccc3)ccc2O1	2.1	14.5[16.7 µM]	-0.1	-0.4	1.6
O=C(O)C(Cc1ccccc1)N1C(=O)C2CCCCC2C1=O (configuration not stated)	-3.7	9.7	/	0.2	1.0
CCOc1ccccc1C=C1SC(=S)NC1=O	5.5	77.9*	-0.2	0.1	-5.3
Cc1noc(C)c1S(=O)(=O)N(C)C[C@H]1Oc2ccc(NC(=O)CCN3CCOCC3)cc2CC(=O)N([C@H](C)CO)C[C@@H]1C	0.6	/	-1.9	/	1.0
O=C(CCOc1ccccc1)Nc1ccnn1C1CCN(Cc2ccc(CO)o2)CC1	-3.9	9.3	0.1	2.5*	-0.6
O=C(Nc1ccc(Br)cn1)c1cccc2ccccc12	14.2*	-343.1	/	0.1	2.4
COC(=O)c1noc(C)c1-c1ccnn1C(=O)c1ccc(C)cc1	1.1	12.2	28.9*	-0.3	-1.1
CO[C@H]1CN(C)C(=O)c2cc(NC(=O)Nc3ccc(Cl)cc3)ccc2OC[C@H](C)NC[C@@H]1C	3.3	/	0.0	-0.2	/
C=CCn1c(SCC(=O)c2cccs2)nc2sc(CC)cc2c1=O	/	88.3*	/	/	/
O=C(c1cccnc1)N1C[C@H]2[C@@H](c3ccccc31)[C@H](CO)N2C(=O)Nc1ccccc1F	-1.0	/	-0.1	0.0	24.0
C[C@H]1CN([C@@H](C)CO)C(=O)c2cc(NS(C)(=O)=O)ccc2O[C@@H]1CN(C)C(=O)Nc1ccccc1	-1.8	/	-15.3	0.0	0.0
C[C@@H]1CCCCO[C@H](CN(C)C(=O)Nc2ccc(F)cc2)[C@@H](C)CN([C@@H](C)CO)C(=O)c2cc(NC(=O)c3ccncc3)ccc2O1	0.6	-28.2[16.7 µM]	-0.1	-0.2	10.4
CC(C)NC(=O)N1C[C@H]2[C@@H](c3ccccc31)[C@@H](CO)N2C(=O)c1ccccc1F	-2.2	/	-0.3	-0.1	-25.8
COc1ccc(S(=O)(=O)N(C)C[C@@H]2Oc3ccc(NC(=O)C4CCCCC4)cc3CC(=O)N([C@@H](C)CO)C[C@@H]2C)cc1	-1.2	65.7*[16.7 µM]	2.3	-0.2	6.1
Cc1ccc(NC(=O)Cn2nnc(C(=O)NCc3cccs3)c2N)cc1Cl	3.0	-5.8	/	-0.1	-2.6
O=C(C[C@H]1C[C@H]2c3cc(NC(=O)C4CCC4)ccc3O[C@H]2[C@@H](CO)O1)NCc1ccc2c(c1)OCO2	-1.2	77.8*[16.7 µM]	-0.3	-0.5	0.0
COc1ccc(NC(=O)C(=O)c2cn(CC(=O)N3CCCC3)c3ccccc23)cc1OC	9.3*	2.5	-0.1	-0.3	3.0
SMILES	CFTR F508del cor	HIV Env fusion	E-sel inducer	FGF22 binding	S100A4 MyoIIA
COc1ccc(CN(C)C[C@@H]2Oc3ccc(NC(=O)Nc4ccc(F)cc4)cc3CC(=O)N([C@H](C)CO)C[C@@H]2C)cc1	-0.7	/	75.7*	-0.2	-2.6
COC(=O)CCN(Cc1ccccc1)S(=O)(=O)c1ccccc1Br	-0.5	17.3	-0.1	0.1	-2.8
C[C@H]1CN([C@@H](C)CO)C(=O)c2cc(NC(=O)Nc3ccc(F)cc3)ccc2O[C@H]1CN(C)S(=O)(=O)c1cccs1	-2.5	/	26.5*	-0.4	-1.6
Cc1ccc(C)c(-n2cc(CNCCCn3cccn3)c(-c3ccccc3)n2)c1	3.7	69.4*	0.0	0.1	-19.7
CCOC(=O)[C@]12CCC=C1N(Cc1ccc3c(c1)OCO3)C(=O)[C@H](CC(=O)NCC13CC4CC(CC(C4)C1)C3)C2	3.7	77.3*	0.0	-0.1	-3.9
COC(=O)Cc1ccc(NC(=O)c2ccc(C(C)(C)C)cc2)cc1	/	59*	/	/	/
CC(=O)Nc1ccc(S(=O)(=O)N2CCN(CCCOc3ccccc3Cl)CC2)cc1	/	-27.4	-0.6	/	/
COc1ccc(-c2cc3c(nn2)-c2ccccc2C3=O)cc1	4.3	21.5	/	42.9*	-2.7
Cc1c(C(C)C)c(=O)n(-c2ccc(S(=O)(=O)NCc3ccccc3)cc2)n1C	/	52.5	/	42.9*	0.3
O=C(CN1CCN(C(c2ccccc2)c2ccccc2)CC1)Nc1ccc(N2CCOCC2)cc1	-1.5	-5.1	2.0	43.0*	-1.8
COc1cc(N2CCCC2)ccc1C=O	0.8	5.4	/	44.1*	-13.6
COc1ccc2c3c(n(C)c2c1)[C@H](CO)N(C)CC31CN(C(=O)CN2CCOCC2)C1	-0.7	/	0.0	-0.1	9.4
CO[C@@H]1CN(C)C(=O)c2ccc(NC(=O)C3CC3)cc2OC[C@@H](C)N(CC2CC2)C[C@H]1C	-3.7	/	-0.1	-0.1	-4.1
Cn1cc(CN(CCO)Cc2cccs2)c(-c2ccccc2F)n1	-2.4	6.9	/	42.9*	-1.5
COc1ccc(S(=O)(=O)N(C)C[C@H]2Oc3ccc(NC(=O)Nc4c(C)noc4C)cc3C(=O)N([C@@H](C)CO)C[C@H]2C)cc1	1.2	/	-1.7	0.1	1.6
NC(=O)NC(=O)COC(=O)CC12CC3CC(CC(C3)C1)C2	2.5	7.7	/	43.7*	5.3
O=C(Nc1cc(S(=O)(=O)N2CCCCC2)ccc1Cl)c1ccccc1NS(=O)(=O)c1ccc(F)cc1	/	70.9*	/	-0.1	-1.4
COc1cccc(OCCCN2CCN(S(=O)(=O)c3ccc(NC(C)=O)cc3)CC2)c1	/	63.1*	/	/	/
C=CCn1c(SCC(=O)NCCO)nc2sc(C)c(C)c2c1=O	0.6	31.8	/	-0.1	-1.2
Cc1noc(C)c1NC(=O)N(C)C[C@H]1Oc2c(NC(=O)Nc3ccc(F)cc3)cccc2C(=O)N([C@H](C)CO)C[C@H]1C	0.6	17.1[16.7 µM]	18.5	-0.2	-3.6
CC(=O)N(C1=C(Cl)C(=O)c2ccccc2C1=O)C1CCCCC1	-5.9	22.1	35.6*	-0.6	-1.7
C[C@@H]1CCCCO[C@H](CN(C)CC2CCCCC2)[C@H](C)CN([C@@H](C)CO)C(=O)c2cc(NC(=O)Nc3cccc4ccccc34)ccc2O1	-3.6	9.4[16.7 µM]	2.1	-0.5	-2.6
OC[C@@H]1[C@@H](c2ccc(C#CC3(O)CCCC3)cc2)[C@H]2CN(Cc3ccccc3F)CCCCN12	8.4*	/	-0.4	0.4	-12.3
